Results: PMC5767125 (Journal of medicinal chemistry, 2017)

Legend:
D3R = D3R (Homo sapiens, UniProt P35462); test: Inhibition of forskolin-dependent stimulation of adenylyl cyclase; type: cell-based; details: compound at 10x the Ki value; efficacy relative to full agonist Quinpirole
In short: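 Test compound at 10x its Ki, assessed for inhibiting forskolin-dependent adenylyl cyclase stimulation. Output is mean percent efficacy ± SEM relative to the full agonist quinpirole.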

5-HT2A receptor = 5-HT2A receptor (Homo sapiens, UniProt P28223); test: 5-HT2A receptor binding; details: data not shown; comparable to those at 5-HT1AR
Chain of 5-HT2A receptor (P28223 whole entry): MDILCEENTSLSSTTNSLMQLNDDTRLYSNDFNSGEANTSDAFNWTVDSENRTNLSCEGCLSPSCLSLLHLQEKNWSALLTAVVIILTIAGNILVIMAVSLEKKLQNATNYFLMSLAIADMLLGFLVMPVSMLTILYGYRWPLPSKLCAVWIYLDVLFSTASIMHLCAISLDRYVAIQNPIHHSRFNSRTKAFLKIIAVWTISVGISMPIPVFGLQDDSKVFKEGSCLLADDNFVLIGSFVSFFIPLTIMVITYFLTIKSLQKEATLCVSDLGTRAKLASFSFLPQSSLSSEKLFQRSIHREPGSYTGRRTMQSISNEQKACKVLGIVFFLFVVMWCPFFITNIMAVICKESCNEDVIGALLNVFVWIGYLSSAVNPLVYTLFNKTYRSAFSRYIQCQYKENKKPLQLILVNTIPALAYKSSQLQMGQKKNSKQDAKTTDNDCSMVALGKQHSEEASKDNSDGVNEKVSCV

5-HT2c receptor = target: T1, 5-HT2c receptor (Homo sapiens, UniProt P28335); test: 5-HT2c receptor binding; details: data not shown; comparable to those at 5-HT1AR
T1 sequence (P28335 33-458): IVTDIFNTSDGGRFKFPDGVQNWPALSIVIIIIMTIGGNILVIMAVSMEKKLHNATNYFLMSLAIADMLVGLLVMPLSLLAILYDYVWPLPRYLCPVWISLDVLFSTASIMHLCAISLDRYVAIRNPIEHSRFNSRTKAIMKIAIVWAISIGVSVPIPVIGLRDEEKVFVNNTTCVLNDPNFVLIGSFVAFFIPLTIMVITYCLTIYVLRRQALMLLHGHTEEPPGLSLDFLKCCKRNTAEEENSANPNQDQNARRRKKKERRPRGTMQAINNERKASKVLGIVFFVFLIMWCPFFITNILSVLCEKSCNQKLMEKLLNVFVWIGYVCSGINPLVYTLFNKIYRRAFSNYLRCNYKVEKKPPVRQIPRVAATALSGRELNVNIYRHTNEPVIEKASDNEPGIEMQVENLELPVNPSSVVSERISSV

Chain of D3R (P35462 whole entry): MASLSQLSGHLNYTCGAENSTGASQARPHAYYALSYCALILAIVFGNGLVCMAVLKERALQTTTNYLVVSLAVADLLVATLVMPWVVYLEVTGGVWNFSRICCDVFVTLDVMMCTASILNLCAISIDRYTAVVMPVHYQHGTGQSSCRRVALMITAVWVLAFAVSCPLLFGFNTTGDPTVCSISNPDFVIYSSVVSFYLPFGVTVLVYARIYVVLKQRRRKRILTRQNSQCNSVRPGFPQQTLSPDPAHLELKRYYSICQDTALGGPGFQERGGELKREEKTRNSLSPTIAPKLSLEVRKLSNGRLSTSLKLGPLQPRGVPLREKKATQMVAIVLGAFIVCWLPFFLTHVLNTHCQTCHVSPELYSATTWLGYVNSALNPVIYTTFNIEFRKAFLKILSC

SMILES	functional activity, adenylyl cyclase assay (D3R)	binding affinity at 5-HT2A receptor (5-HT2A receptor)	binding affinity at 5-HT2c receptor (5-HT2c receptor)
COc1ccccc1N1CCC2(CCN(CCCSc3nnc(-c4ccccc4)n3C)CC2)C1 [Compound 14]	low activity	low binding affinities	low binding affinities
COc1ccccc1N1CCC2(CCN(CCCSc3nnc(-c4ccccc4)n3C)CC2)CC1 [Compound 15a]	partial agonist	low binding affinities	low binding affinities
Cn1c(SCCCN2CCC3(CC2)CCN(c2ccc(F)cc2)CC3)nnc1-c1ccccc1 [Compound 15c]	low activity	low binding affinities	low binding affinities
